Measured values reported in ChEMBL document CHEMBL1287735, “Synthesis of new acylsulfamoyl benzoxaboroles as potent inhibitors of HCV NS3 protease” (Bioorg Med Chem Lett, 2010).

Experiments:
Hepatitis C virus [1] = experiment: Antiviral activity against HCV genotype 1a transfected in human hepatoma cell assessed as inhibition of viral replication; assay type: functional, organism-based, Hepacivirus hominis; conditions: subtype 1a
[2] = Inhibition of HCV genotype 1 a NS3/4A protease by FRET assay; design: species or system Hepatitis C virus subtype 1a
Hepatitis C virus [3] = experiment: Antiviral activity against HCV genotype 1b transfected in human hepatoma cell assessed as inhibition of viral replication; assay type: functional, organism-based, Hepacivirus hominis
Rattus norvegicus [4] = experiment: (§1) Oral bioavailability in Sprague-Dawley rat at 5 mg/kg; assay type: ADME, organism-based; conditions: in vivo, BLD = below limit of detection
How it was run: (§2)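 Dosing was oral at 5 mg/kg and IV at 1 mg/kg (n = 3 each). Bioavailability was calculated from jugular vein drug concentrations after oral administration relative to IV administration. Limit of detection 0.5 ng/mL.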

[5] = Clearance in Sprague-Dawley rat at 1 mg/kg, iv; assay type: ADME, organism-based; design: dose 1 mg/kg, route intravenous; conditions: in vivo
How it was run: (§3)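 Rats (n = 3 per route) received compound orally at 5 mg/kg or intravenously at 1 mg/kg. Plasma drug levels were measured with a limit of detection of 0.5 ng/mL, and no PK data were generated for samples below it.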

Rattus norvegicus [6] = experiment: (§4) AUC (0 to infinity) in Sprague-Dawley rat at 5 mg/kg, po; assay type: ADME, organism-based, Plasma; design: time infinity, dose 5 mg/kg, route oral; conditions: in vivo, BLD = below limit of detection; how it was run: as §3
Rattus norvegicus [7] = experiment: Metabolic absorption in Sprague-Dawley rat at 5 mg/kg, po; assay type: ADME, organism-based; design: dose 5 mg/kg, route oral; conditions: in vivo
How it was run: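 Rats (n = 3 per route) were dosed orally at 5 mg/kg and intravenously at 1 mg/kg. Value calculated from portal vein drug concentrations after oral dosing relative to those after IV dosing. Limit of detection 0.5 ng/mL.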

[8] = as §1; assay type: ADME, organism-based; conditions: Sprague-Dawley, in vivo; how it was run: as §2
[9] = as §4; assay type: ADME, organism-based, Plasma; design: time infinity, dose 5 mg/kg, route oral; conditions: Sprague-Dawley, plasma; how it was run: as §3

SMILES | EC50 (Hepatitis C virus [1]) | IC50 [2] | EC50 (Hepatitis C virus [3]) | F (Rattus norvegicus [4]) | clearance [5] | AUC (Rattus norvegicus [6]) | Activity (Rattus norvegicus [7]; BLD = below limit of detection) | bioavailability [8] | AUC(0-inf) [9] | Activity (Rattus norvegicus [7])
O=C(N[C@H]1CCCCC/C=C\[C@@H]2C[C@@]2(C(=O)NS(=O)(=O)c2ccc3c(c2)COB3O)NC(=O)[C@@H]2C[C@@H](OC(=O)N3Cc4cccc(F)c4C3)CN2C1=O)OC1CCCC1 | 70 nM | 0.8 nM | 12 nM | – | – | – | – | – | – | –
C=C[C@@H]1C[C@]1(NC(=O)[C@@H]1C[C@@H]2CN1C(=O)[C@H](C(C)(C)C)NC(=O)OCC(C)(C)CCCCc1cccc3c1CN(C3)C(=O)O2)C(=O)NS(=O)(=O)c1ccc2c(c1)COB2O | 66 nM | 0.6 nM | 15 nM | – | – | – | – | – | – | –
C=C[C@@H]1C[C@]1(NC(=O)[C@@H]1C[C@@H]2CN1C(=O)[C@H](C(C)(C)C)NC(=O)OCC(C)(C)CCCCc1cccc3c1CN(C3)C(=O)O2)C(=O)NS(=O)(=O)c1ccc2c(c1)B(O)OC2 | 78 nM | 0.4 nM | 20 nM | – | – | – | – | – | – | –

Further compounds by falling EC50 (Hepatitis C virus [1]), results first:

EC50 (Hepatitis C virus [1]) | IC50 [2] | EC50 (Hepatitis C virus [3]) | F (Rattus norvegicus [4]) | clearance [5] | AUC (Rattus norvegicus [6]) | Activity (Rattus norvegicus [7]; BLD = below limit of detection) | bioavailability [8] | AUC(0-inf) [9] | Activity (Rattus norvegicus [7]) | SMILES
66 nM | 0.8 nM | 8 nM | BLD | 111 mL/min/kg | BLD | BLD | – | – | – | O=C(N[C@H]1CCCCC/C=C\[C@@H]2C[C@@]2(C(=O)NS(=O)(=O)c2ccc3c(c2)B(O)OC3)NC(=O)[C@@H]2C[C@@H](OC(=O)N3Cc4cccc(F)c4C3)CN2C1=O)OC1CCCC1
52 nM | 0.3 nM | 12 nM | – | 82 mL/min/kg | – | – | 1.2% | 14 ng·h/mL | 1.6% | C=C[C@@H]1C[C@]1(NC(=O)[C@@H]1C[C@@H]2CN1C(=O)[C@H](C(C)(C)C)NC(=O)OCC(C)(C)CCCCc1cccc3c1CN(C3)C(=O)O2)C(=O)NS(=O)(=O)c1cccc2c1COB2O
1 nM | 0.4 nM | 1.1 nM | – | 10.7 mL/min/kg | – | – | 20% | 1750 ng·h/mL | 17.4% | CC(C)(C)OC(=O)N[C@H]1CCCCC/C=C\[C@@H]2C[C@@]2(C(=O)NS(=O)(=O)C2CC2)NC(=O)[C@@H]2C[C@@H](OC(=O)N3Cc4cccc(F)c4C3)CN2C1=O [DANOPREVIR]
